Calls of active or inactive are those of the source. The calls are words filed in the database; no cut-off is given here.
Assays:
[1] = tested on: Brugia pahangi; test: Antinematodal activity against Brugia pahangi assessed as inhibition of worm motility at day 1 by worminator analysis; assay type: functional; conditions: time 1 day
Method in brief: (§1)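 Single adult female worm per well in RPMI-1640 (25 mM HEPES, 2.0 g/L NaHCO₃, 5% heat-inactivated FBS, 1X antibiotic/antimycotic), 4 replicate wells, 6 days at 37°C, 5% CO₂. Motility recorded 60 s per plate on days 0, 1, 2, 3 and 6 as pixels displaced/s. Inhibition = (1 − treated MMU/mean 1% DMSO control MMU) × 100, floored at zero. IC₅₀ from 3- and 6-point dilutions.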

[2] = tested on: Brugia pahangi; test: Antinematodal activity against Brugia pahangi assessed as inhibition of worm motility at day 2 by worminator analysis; assay type: functional; conditions: time 2 day; method in brief: as §1
[3] = tested on: Brugia pahangi; test: Antinematodal activity against Brugia pahangi assessed as inhibition of worm motility at day 3 by worminator analysis; assay type: functional; conditions: time 3 day; method in brief: as §1
[4] = tested on: Brugia pahangi; test: Antinematodal activity against Brugia pahangi assessed as inhibition of worm motility at day 6 by worminator analysis; assay type: functional; conditions: time 6 day; method in brief: as §1
[5] = tested on: Trichuris muris; test: Antinematodal activity against Trichuris muris assessed as inhibition of worm motility at day 1 by worminator analysis; assay type: functional
Method in brief: as §1, with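 “Two” for “Single”, “worms” for “female worm”, “plate as pixels displaced/s” for “plate”, “6.” for “6 as pixels displaced/s.”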

[6] = tested on: Trichuris muris; test: Antinematodal activity against Trichuris muris assessed as inhibition of worm motility at day 2 by worminator analysis; assay type: functional; conditions: time 2 day
Method in brief: as §1, with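 “Two” for “Single”, “worms” for “female worm”, “plate as pixels displaced/s” for “plate”, “6.” for “6 as pixels displaced/s.”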

[7] = tested on: Trichuris muris; test: Antinematodal activity against Trichuris muris assessed as inhibition of worm motility at day 5 by worminator analysis; assay type: functional; conditions: time 5 day
[8] = tested on: Trichuris muris; test: Antinematodal activity against Trichuris muris assessed as inhibition of worm motility at day 6 by worminator analysis; assay type: functional; conditions: time 6 day
Method in brief: as §1, with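 “Two” for “Single”, “worms” for “female worm”, “plate as pixels displaced/s” for “plate”, “6.” for “6 as pixels displaced/s.”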

[9] = tested on: Brugia pahangi; test: Antinematodal activity against Brugia pahangi assessed as inhibition of worm motility measured immediately by worminator analysis; assay type: functional; method in brief: as §1
[10] = tested on: Trichuris muris; test: Antinematodal activity against Trichuris muris assessed as inhibition of worm motility measured immediately by worminator analysis; assay type: functional
Method in brief: as §1, with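 “Two” for “Single”, “worms” for “female worm”, “plate as pixels displaced/s” for “plate”, “6.” for “6 as pixels displaced/s.”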

[11] = tested on: Saccharomyces cerevisiae; test: Antifungal activity against Saccharomyces cerevisiae harboring heterozygous UTP14 deletion mutant assessed as sensitivity by measuring ratio of control intensity to treatment intensity by chemogenomic screening analysis relative to control; assay type: functional
[12] = tested on: Saccharomyces cerevisiae; test: Antifungal activity against Saccharomyces cerevisiae harboring heterozygousYDL144C deletion mutant assessed as sensitivity by measuring ratio of control intensity to treatment intensity by chemogenomic screening analysis relative to control; assay type: functional
[13] = tested on: Saccharomyces cerevisiae; test: Antifungal activity against Saccharomyces cerevisiae harboring heterozygous YPR136C deletion mutant assessed as sensitivity by measuring ratio of control intensity to treatment intensity by chemogenomic screening analysis relative to control; assay type: functional
[14] = tested on: Saccharomyces cerevisiae; test: Antifungal activity against Saccharomyces cerevisiae harboring heterozygous HYP2 deletion mutant assessed as sensitivity by measuring ratio of control intensity to treatment intensity by chemogenomic screening analysis relative to control; assay type: functional
[15] = tested on: Saccharomyces cerevisiae; test: Antifungal activity against Saccharomyces cerevisiae harboring heterozygous ENP1 deletion mutant assessed as sensitivity by measuring ratio of control intensity to treatment intensity by chemogenomic screening analysis relative to control; assay type: functional
[16] = tested on: Brugia pahangi; test: Antinematodal activity against Brugia pahangi by worminator analysis; assay type: functional, organism-based; method in brief: as §1
[17] = tested on: Trichuris muris; test: Antinematodal activity against Trichuris muris by worminator analysis; assay type: functional, organism-based
Method in brief: as §1, with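 “Two” for “Single”, “worms” for “female worm”, “plate as pixels displaced/s” for “plate”, “6.” for “6 as pixels displaced/s.”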

[18] = tested on: Brugia pahangi; test: Antinematodal activity against Brugia pahangi infected in mongolian jirds assessed as reduction in worm burden at 10 mg/kg, po administered twice daily for 5 days; assay type: functional, organism-based; conditions: time 5.0 day
Method in brief: (§2)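 Male jirds (5–7 weeks, 50–60 g) infected ip with 200 L3. Oral dosing in 5% glucose started 5 months post-infection; vehicle received 5% glucose. Necropsy 5 days after last dose (6 animals/treated group, 9 vehicle). Worms recovered and counted. Ex vivo MF release compared by Kruskal–Wallis/Dunn. Embryograms were scored blinded by hemocytometer, ≥200 stages per female, 6–9 females/group, and analysed by two-way ANOVA/Dunnett versus vehicle.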

[19] = tested on: Brugia pahangi; test: Antinematodal activity against Brugia pahangi infected in mongolian jirds assessed as reduction in worm fecundity at 10 mg/kg, po administered twice daily for 5 days; assay type: functional, organism-based; conditions: time 5.0 day; method in brief: as §2
[20] = tested on: Brugia pahangi; test: Antinematodal activity against Brugia pahangi infected in mongolian jirds assessed as reduction in reproductive output at 10 mg/kg, po administered twice daily for 5 days; assay type: functional, organism-based; conditions: time 5.0 day; method in brief: as §2
[21] = tested on: Brugia pahangi; test: Antinematodal activity against Brugia pahangi infected in mongolian jirds assessed as reduction in number of eggs at 10 mg/kg, po administered twice daily for 5 days; assay type: functional, organism-based; conditions: time 5.0 day; method in brief: as §2
[22] = tested on: Brugia pahangi; test: Antinematodal activity against Brugia pahangi infected in mongolian jirds assessed as increase in number of deformed eggs at 10 mg/kg, po administered twice daily for 5 days; assay type: functional, organism-based; conditions: time 5.0 day; method in brief: as §2
[23] = tested on: Brugia pahangi; test: Antinematodal activity against Brugia pahangi infected in mongolian jirds assessed as reduction in number of microfilarial release at 10 mg/kg, po administered twice daily for 5 days; assay type: functional, organism-based; conditions: time 5.0 day; method in brief: as §2
[24] = tested on: Brugia pahangi; test: Antinematodal activity against Brugia pahangi infected in mongolian jirds assessed as tissue damage in reproductive tracts pre-infected for 5 months followed by compound addition at 10 mg/kg, po administered twice daily for 5 days; assay type: functional, organism-based; conditions: time 5.0 day
Method in brief: (§3)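 Male jirds (5–7 weeks, 50–60 g) infected ip with 200 L3. At 5 months, dosed orally in 5% glucose; vehicle received 5% glucose. Necropsy 5 days after last dose. Adult females fixed in 2.5% glutaraldehyde/2% paraformaldehyde in 0.1 M cacodylate, Spurr-embedded, ultrathin sections contrasted with uranyl substitute and lead citrate, imaged by TEM.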

[25] = tested on: Brugia pahangi; test: Antinematodal activity against Brugia pahangi infected in mongolian jirds assessed as deformed embryos with globular material pre-infected for 5 months followed by compound addition at 10 mg/kg, po administered twice daily for 5 days; assay type: functional, organism-based; conditions: time 5.0 day; method in brief: as §3
[26] = tested on: Brugia pahangi; test: Antinematodal activity against Brugia pahangi infected in mongolian jirds assessed as deformed embryos with punctate pre-infected for 5 months followed by compound addition at 10 mg/kg, po administered twice daily for 5 days; assay type: functional, organism-based; conditions: time 5.0 day; method in brief: as §3
[27] = tested on: Brugia pahangi; test: Antinematodal activity against Brugia pahangi infected in mongolian jirds assessed as deformed embryos with vacuolated spaces pre-infected for 5 months followed by compound addition at 10 mg/kg, po administered twice daily for 5 days; assay type: functional, organism-based; conditions: time 5.0 day; method in brief: as §3
[28] = tested on: Brugia pahangi; test: Antinematodal activity against Brugia pahangi infected in mongolian jirds assessed as embryos with autophagolysosomes pre-infected for 5 months followed by compound addition at 10 mg/kg, po administered twice daily for 5 days; assay type: functional, organism-based; conditions: time 5.0 day; method in brief: as §3
[29] = tested on: Brugia pahangi; test: Antinematodal activity against Brugia pahangi infected in mongolian jirds assessed as embryos with mature lysosomes pre-infected for 5 months followed by compound addition at 10 mg/kg, po administered twice daily for 5 days; assay type: functional, organism-based; conditions: time 5.0 day; method in brief: as §3
[30] = tested on: Trichuris muris; test: Downregulation of Hippo gene expression in Trichuris muris at 100 uM incubated for 2 to 3 hrs; assay type: functional; conditions: time 2-3 hrs
Method in brief: (§4)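 Adult female worms exposed in vitro to compound or 1% DMSO vehicle, then frozen at −80°C. RNA-seq reads aligned to the T. muris genome (PRJEB126, WBPS16) with STAR and counted per gene with featureCounts. Expression expressed as FPKM. Fold changes and significance relative to DMSO controls calculated with DESeq2.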

[31] = tested on: Trichuris muris; test: Downregulation of mTOR gene expression in Trichuris muris at 100 uM incubated for 2 to 3 hrs; assay type: functional; conditions: time 2-3 hrs; method in brief: as §4
[32] = tested on: Trichuris muris; test: Downregulation of AMPK gene expression in Trichuris muris at 100 uM incubated for 2 to 3 hrs; assay type: functional; conditions: time 2-3 hrs; method in brief: as §4
[33] = tested on: Trichuris muris; test: Downregulation of Wnt gene expression in Trichuris muris at 100 uM incubated for 2 to 3 hrs; assay type: functional; conditions: time 2-3 hrs; method in brief: as §4
[34] = tested on: Trichuris muris; test: Downregulation of fatty acid synthase expression in Trichuris muris at 100 uM incubated for 2 to 3 hrs; assay type: functional; conditions: time 2-3 hrs; method in brief: as §4
[35] = tested on: Trichuris muris; test: Downregulation of acyl-CoA synthetase expression in Trichuris muris at 100 uM incubated for 2 to 3 hrs; assay type: functional; conditions: time 2-3 hrs; method in brief: as §4
[36] = tested on: Trichuris muris; test: Downregulation of mitochondrial acyl carrier reductase expression in Trichuris muris at 100 uM incubated for 2 to 3 hrs; assay type: functional; conditions: time 2-3 hrs; method in brief: as §4
[37] = tested on: Saccharomyces cerevisiae; test: Antifungal activity against Saccharomyces cerevisiae harboring heterozygous PMP1 deletion mutant assessed as sensitivity by measuring ratio of control intensity to treatment intensity by chemogenomic screening analysis relative to control; assay type: functional
[38] = tested on: Saccharomyces cerevisiae; test: Antifungal activity against Saccharomyces cerevisiae harboring heterozygous RSC9 deletion mutant assessed as sensitivity by measuring ratio of control intensity to treatment intensity by chemogenomic screening analysis relative to control; assay type: functional
[39] = tested on: Saccharomyces cerevisiae; test: Antifungal activity against Saccharomyces cerevisiae harboring heterozygous PMC1 deletion mutant assessed as sensitivity by measuring ratio of control intensity to treatment intensity by chemogenomic screening analysis relative to control; assay type: functional
[40] = tested on: Saccharomyces cerevisiae; test: Antifungal activity against Saccharomyces cerevisiae harboring heterozygous YGR115C deletion mutant assessed as sensitivity by measuring ratio of control intensity to treatment intensity by chemogenomic screening analysis relative to control; assay type: functional
[41] = tested on: Saccharomyces cerevisiae; test: Antifungal activity against Saccharomyces cerevisiae harboring heterozygous RPC19 deletion mutant assessed as sensitivity by measuring ratio of control intensity to treatment intensity by chemogenomic screening analysis relative to control; assay type: functional

SMILES: CN(CCc1ccccc1)CC(O)(Cn1cncn1)c1ccc(F)cc1F.Cl (stereo unspecified)
- inhibition (INH) [1]: 19%
- inhibition (INH) [2]: 6%
- inhibition (INH) [3]: 8%
- inhibition (INH) [4]: 14%
- inhibition (INH) [5]: 15%
- inhibition (INH) [6]: 10%
- inhibition (INH) [7]: 1%
- inhibition (INH) [8]: 0%
- inhibition (INH) [9]: 32%
- inhibition (INH) [10]: 15%
- log2(ratio) [11]: -5.53
- log2(ratio) [12]: -4.93
- log2(ratio) [13]: -3.12
- log2(ratio) [14]: -2.45
- log2(ratio) [15]: -2.17

SMILES: CC(C1C2CC3CC(C2)CC1C3)N(C)CC(O)(Cn1cncn1)c1ccc(F)cc1F.Cl (stereo unspecified)
- inhibition (INH) [1]: 100%
- inhibition (INH) [2]: 100%
- inhibition (INH) [3]: 99%
- inhibition (INH) [4]: 100%
- inhibition (INH) [5]: 32%
- inhibition (INH) [6]: 42%
- inhibition (INH) [7]: 98%
- inhibition (INH) [8]: 93%
- IC50 [16]: 2.2 µM
- IC50 [17]: 20.4 µM
- Activity [18]: Active
- Activity [19]: Active
- Activity [20]: Active
- Activity [21]: Active
- Activity [22]: Active
- Activity [23]: Active
- Activity [24]: Active
- Activity [25]: Active
- Activity [26]: Active
- Activity [27]: Active
- Activity [28]: Active
- Activity [29]: Active
- Activity [30]: Active
- Activity [31]: Active
- Activity [32]: Active
- Activity [33]: Active
- Activity [34]: Active
- Activity [35]: Active
- Activity [36]: Active
- inhibition (INH) [9]: 100%
- inhibition (INH) [10]: 10%
- log2(ratio) [37]: -6.54
- log2(ratio) [38]: -6.48
- log2(ratio) [39]: -4.67
- log2(ratio) [40]: -4.65
- log2(ratio) [41]: -4.18
